25 compounds from ChEMBL document CHEMBL1149572, “2-Aryl-N-acyl indole derivatives as liver X receptor (LXR) agonists” (Bioorg Med Chem Lett, 2007) can be followed below.

The structures appear in SMILES notation.

For assay [1], the system named is THP-1. Kind of assay: Induction of cholesterol efflux in THP1 cells. In kind it is functional, cell-based. The conditions noted are these: Homo sapiens.
In assay [2] the test system is THP-1. Kind of assay: Induction of cholesterol efflux in THP1 cells at 10 uM relative to control. In kind it is functional, Homo sapiens. The essentials: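 THP-1 cells differentiated to macrophages with 200 nM PMA for 30 h. Labelled with 1,2-3H(N)-cholesterol for 18 h alongside acLDL and 200 nM PMA. Exposed to vehicle or compound for 6 h in serum-free medium with 2 mg/ml BSA, then 18 h more with apoA-I added. Supernatant radioactivity read as fold-induction over vehicle. Mean of triplicates, single experiment.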

For assay [3], the system named is HepG2. Kind of assay: Induction of Lipogenesis in HepG2 cells at 10 uM relative to control. In kind it is functional, Homo sapiens. The essentials: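 HepG2 cells pre-treated with vehicle or compound for 24 h, then given [14C]-glycerol and cultured a further 48 h. Cellular triglycerides extracted, separated by TLC and quantified by phosphorimaging. Lipogenesis expressed as fold-induction over vehicle-only control. Mean of triplicate samples, single experiment.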

In assay [4] the test system is THP-1. Kind of assay: Induction of ABCA1 gene expression in THP1 cells at 10 uM relative to control. In kind it is functional, Homo sapiens.
Assay [5] relates to HepG2. Kind of assay: Induction of SREBP1c gene expression in HepG2 cells at 10 uM relative to control. In kind it is functional, Homo sapiens.
The target in assay [6] is T1, Oxysterols receptor LXR-beta (Homo sapiens, UniProt P55055).
T1 sequence (P55055 whole entry): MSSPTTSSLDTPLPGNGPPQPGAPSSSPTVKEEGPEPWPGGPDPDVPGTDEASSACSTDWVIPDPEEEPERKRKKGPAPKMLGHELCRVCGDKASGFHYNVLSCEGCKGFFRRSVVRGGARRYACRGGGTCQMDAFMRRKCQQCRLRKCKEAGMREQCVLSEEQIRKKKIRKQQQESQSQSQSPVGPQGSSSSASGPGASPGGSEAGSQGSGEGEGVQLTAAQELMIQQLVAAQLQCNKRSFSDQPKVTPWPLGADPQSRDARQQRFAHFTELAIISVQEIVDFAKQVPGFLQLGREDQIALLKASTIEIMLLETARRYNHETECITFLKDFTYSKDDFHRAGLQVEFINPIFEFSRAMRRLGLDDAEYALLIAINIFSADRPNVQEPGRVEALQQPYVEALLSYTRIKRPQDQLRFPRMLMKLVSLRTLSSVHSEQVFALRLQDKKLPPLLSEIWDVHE
Kind of assay: Agonist activity at human LXRbeta receptor transfected in COS7 cells after 16 hrs by reporter transactivation assay relative to GW-3965. In kind it is functional, cell-based. The conditions noted are these: cos-7. A digest of the protocol: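 COS-7 cells were transfected for 24 h with human LXRb, RXRa and an LXR-response-element luciferase reporter, then exposed to vehicle or compound for 16 h. Luciferase in the lysate was quantified and expressed as percent of the maximum induction given by GW3965. Values come from quadruplicates in a single experiment.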

Assay [7] concerns the target T1, Oxysterols receptor LXR-beta. Kind of assay: Agonist activity at human LXRbeta receptor after 1 hr by HTRF cofactor recruitment assay. In kind it is functional. The essentials: (§1)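 Cofactor recruitment was read by HTRF. Buffer was 50 mM Tris pH 7.5 with 50 mM KCl, 1 mM EDTA, 0.1% BSA and 1 mM DTT. Mixtures were shaken for 1 h at room temperature. Values are means of duplicates from a single experiment.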
(Time-resolved FRET reads energy transfer from a long-lived donor to a nearby acceptor.)

Assay [8] shares this target. Kind of assay: Agonist activity at human LXRbeta receptor transfected in COS7 cells after 16 hrs by reporter transactivation assay. In kind it is functional, cell-based, COS-7. The essentials: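 COS-7 cells were co-transfected for 24 h with human LXRb, RXRa and a luciferase reporter carrying three tandem LXR response elements. Cells were then treated with vehicle or compound for 16 h, and luciferase activity was measured in the lysate. EC50 was calculated from means of quadruplicates in a single experiment.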

Assay [9] has as its target T2, Oxysterols receptor LXR-alpha (Homo sapiens, UniProt Q13133).
T2 sequence (Q13133 whole entry): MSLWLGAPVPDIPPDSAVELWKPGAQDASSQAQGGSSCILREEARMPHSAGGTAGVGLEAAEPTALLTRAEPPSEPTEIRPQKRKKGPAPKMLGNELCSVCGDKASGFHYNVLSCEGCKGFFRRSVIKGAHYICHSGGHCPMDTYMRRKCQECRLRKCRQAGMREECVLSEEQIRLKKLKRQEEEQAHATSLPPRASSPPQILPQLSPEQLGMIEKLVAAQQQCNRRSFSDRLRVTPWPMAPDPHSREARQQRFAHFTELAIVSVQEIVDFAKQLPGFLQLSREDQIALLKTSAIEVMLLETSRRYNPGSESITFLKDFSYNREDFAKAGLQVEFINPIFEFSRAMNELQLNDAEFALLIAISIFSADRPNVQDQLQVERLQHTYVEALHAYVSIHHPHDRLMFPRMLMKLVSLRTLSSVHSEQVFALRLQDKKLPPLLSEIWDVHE
Kind of assay: Agonist activity at human LXRalpha receptor after 1 hr by HTRF cofactor recruitment assay. In kind it is functional. A digest of the protocol:
as §1

Regarding `N#CCCc1ccc(-c2cc3ccccc3n2C(=O)c2ccccc2)cc1`, the EC50 (commonly the concentration needed to bring the measured effect to its halfway point) turned out to be 0.051 µM in assay [1], 0.012 µM in [7], 0.042 µM in assay [8] and 0.22 µM in [9]. The Ratio in assay [2] stood at 1.7; in assay [3], 4; in assay [4], 10.3; in assay [5] it was 5.3. In addition, in assay [6], the Efficacy came to 39%.

With `O=C(O)Cc1cccc(OCCCN(Cc2cccc(C(F)(F)F)c2Cl)CC(c2ccccc2)c2ccccc2)c1`, the Ratio in [2] worked out at 1.8; in assay [3], 2.7; in [4], 10.7; in assay [5] it was 5.2. The same compound came in with an Efficacy in [6] of 100%.

For the compound `CC(C)(C)OC(=O)n1c(-c2ccc(CNS(=O)(=O)c3ccccc3)cc2)cc2ccccc21`, in assay [7], the EC50 turned out to be 0.22 µM.

As for `CC(C)(C)OC(=O)n1c(-c2ccc(NS(=O)(=O)c3ccccc3)cc2)cc2ccccc21`, a half-maximal response in [7] (EC50) required 1.32 µM.

In turn, `CC(C)(C)OC(=O)n1c(-c2ccc(CCCNC(=O)c3ccccc3)cc2)cc2ccccc21` gave an EC50 in assay [7] of 0.36 µM.

On to `CC(C)(C)OC(=O)n1c(-c2ccc(CCC(=O)Nc3ccccc3)cc2)cc2ccccc21`, for which the EC50 in assay [7] was found to be 1.78 µM.

`CC(C)(C)OC(=O)n1c(-c2ccc(CC#N)cc2)cc2ccccc21`: a half-maximal effect in [7] (EC50) was put at 0.3 µM.

On to `CC(C)(C)OC(=O)n1c(-c2ccc(CCC(=O)O)cc2)cc2ccccc21`, for which the 50% effective concentration (EC50) in assay [1] came out at 7 µM; in assay [7], 0.22 µM; in [8] it was 4.58 µM; in assay [9], 1.15 µM. In addition, the Ratio in [2] stood at 1.4; in assay [3] it was 1.2; in [4] it was 5.5. Further, the Efficacy in [6] turned out to be 76%.

Compound `CC(C)(C)OC(=O)n1c(-c2ccc(CN)cc2)cc2ccccc21` gave a 50% effective concentration (EC50) in [7] of 5.6 µM. In other words, the single-digit micromolar range.

On to `CC(C)(C)OC(=O)n1c(-c2ccc(CCNS(=O)(=O)c3cccs3)cc2)cc2ccccc21`, for which, in assay [7], a half-maximal response (EC50) required 0.058 µM.

`CC(C)(C)OC(=O)n1c(-c2ccc(CCCNS(=O)(=O)c3ccccc3)cc2)cc2ccccc21` yielded an EC50 in [7] of 0.35 µM.

In the case of `CC(C)(C)OC(=O)n1c(-c2ccc(CNC(=O)c3ccccc3)cc2)cc2ccccc21`, the EC50 in assay [7] was found to be 1.8 µM.

In the case of `CC(C)(C)OC(=O)n1c(-c2ccc3c(c2)CC(NS(=O)(=O)c2ccccc2)C3)cc2ccccc21` (centres undefined), the Ratio in assay [2] is reported as 1.6; in assay [3], 3.1; in assay [4], 8.4; in assay [5], 3.1. Further, the Efficacy in assay [6] was determined as 43%.

`CC(C)(C)OC(=O)n1c(-c2ccc(CCNS(=O)(=O)c3ccccc3)cc2)cc2ccccc21`: in assay [7], the response was half-maximal at 0.12 µM (EC50).

On to `CC(C)(C)OC(=O)n1c(-c2ccc(OCCO)cc2)cc2ccccc21`, for which the 50% effective concentration (EC50) in assay [7] is 0.42 µM.

In assay [7], `CC(C)(C)OC(=O)n1c(-c2ccc(CCCO)cc2)cc2ccccc21` returned a concentration giving a half-maximal response (EC50) of 0.38 µM.

Compound `CC(C)CNC(=O)CCc1ccc(-c2cc3ccccc3n2C(=O)OC(C)(C)C)cc1` yielded an EC50 in [7] of 1.51 µM.

In [7], `CC(C)(C)OC(=O)n1c(-c2ccc(CCNC(=O)c3ccccc3)cc2)cc2ccccc21` yielded a concentration for a half-maximal effect (EC50) of 1.75 µM.

In [7], `CC(C)(C)OC(=O)n1c(-c2cccc(CCNS(=O)(=O)c3ccccc3)c2)cc2ccccc21` came in with a half-maximal effective concentration (EC50) of 0.42 µM.

With `CC(C)(C)OC(=O)n1c(-c2ccc(CCC#N)cc2)cc2ccccc21`, the EC50 in assay [1] came to 2.47 µM; in assay [7], 0.13 µM; in [8], 0.576 µM; in [9], 1.19 µM. The Ratio in assay [2] came out at 2.2; in assay [3] it was 2.5; in assay [4], 6; in assay [5] it was 2.5. In assay [6], this compound returned an Efficacy of 45%.

The compound `O=C(NCCc1ccc(-c2cc3ccccc3n2C(=O)c2ccccc2)cc1)c1ccccc1` displayed a concentration giving a half-maximal response (EC50) in [7] of 1.78 µM.

On to `CNC(=O)CCc1ccc(-c2cc3ccccc3n2C(=O)OC(C)(C)C)cc1`, for which a half-maximal response in assay [7] (EC50) required 0.49 µM.

In assay [7], `CC(C)(C)OC(=O)n1c(-c2ccc(/C=C/C(N)=O)cc2)cc2ccccc21` showed an EC50 of 4.9 µM.

Regarding `CC(C)(C)OC(=O)n1c(-c2ccc(CCC(N)=O)cc2)cc2ccccc21`, the concentration giving a half-maximal response (EC50) was found to be 2.4 µM in assay [1], 0.057 µM in assay [7], 0.285 µM in assay [8] and 1.11 µM in [9]. For the same compound, the Ratio was 1.9 in assay [2], 2.7 in assay [3], 5.7 in assay [4] and 4 in [5]. In assay [6], this compound registered an Efficacy of 70%.

For `CC(C)(C)OC(=O)n1c(-c2ccc(CCc3ccc(-c4ccccn4)s3)cc2)cc2ccccc21`, the response in [7] was half-maximal at 0.23 µM (EC50).
